Screens from PubChem BioAssay.
S100A4 MyoIIA – blocks human S100A4 binding to myosin IIA peptide; inhibition, % at 10.7 µM; S100A4/TAMRA-MyoIIA peptide fluorescence polarization; P26447; 360,000 tested, 0.14% active;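 active means mean inhibition of at least 70% across replicates, with every replicate also reaching that level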
Target sequence (P26447 whole entry, looked up): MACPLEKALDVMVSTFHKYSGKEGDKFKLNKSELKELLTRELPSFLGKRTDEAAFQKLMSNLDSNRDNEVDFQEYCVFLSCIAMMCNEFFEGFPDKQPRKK
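Test system – S100A4 monomer (human) · Compound – single-point compound testing · Schedule – 5 min incubation before reading · Probe or stimulus – TAMRA-labelled myosin IIA heavy-chain peptide probe, 5 nM · Benchmarks – neutral control DMSO, positive control TFP · Medium – Calcium-containing HEPES buffer, pH 7.2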
Statin myotox sup – suppression of simvastatin myotoxicity | C2C12 myotubes + simvastatin, ATP luminescence, 48 h; scaled: DMSO 0, geranylgeraniol control 100 | rescue of ATP level, % at 7.49 µM | 330,000 tested, 0.78% active | AID 602340;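 active means mean ATP rescue above about 67%, or every replicate alone reaching that limit, limit read from the data, passing the limit was not always enough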;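 further: myotubes were challenged with 10 µM simvastatin during compound exposure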
DENV2 CPE – inhibitors of DENV2 cytopathic effect. DENV2-infected cells, cytopathic effect rescue, plate reader. CPE inhibition, % at 9.99 µM. 350,000 tested, 1.7% active. AID 651640; in the data active means CPE inhibition above about 20%, passing the limit was not always enough; tested in BHK-21 cells
SIRT5 inh – blocks human SIRT5 desuccinylation of peptide; 330,000 tested, 1.1% active; Purified SirT5, succinyl-peptide AMC, trypsin-coupled fluorescence; inhibition, % at 15 µM; in the data active means inhibition above about 15%
Target sequence (Q9NXA8 whole entry, looked up): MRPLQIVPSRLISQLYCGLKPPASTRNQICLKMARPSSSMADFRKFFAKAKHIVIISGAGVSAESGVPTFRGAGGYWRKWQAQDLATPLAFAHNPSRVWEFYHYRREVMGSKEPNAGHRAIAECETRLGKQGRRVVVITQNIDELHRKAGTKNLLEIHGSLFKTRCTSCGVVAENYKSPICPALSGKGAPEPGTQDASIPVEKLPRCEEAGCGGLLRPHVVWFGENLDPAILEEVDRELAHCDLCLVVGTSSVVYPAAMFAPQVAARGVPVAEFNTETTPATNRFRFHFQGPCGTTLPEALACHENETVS
PGC1a acetyl inh – lowers PGC1a acetylation signal in U2OS cells; AlphaScreen anti-acetyl-lysine; with virally co-expressed GCN5 acetyltransferase; inhibition, % at 15.6 µM; 350,000 tested, 0.17% active; AID 651687;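 active means every replicate shows inhibition of at least 40%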
Hits are given with their value; - = inactive; . = not tested or not shown; ! = a repeat was not active. This is a sample that favours compounds with a hit; in the whole collection about 2.9% have one here.

SMILES	S100A4 MyoIIA	Statin myotox sup	DENV2 CPE	SIRT5 inh	PGC1a acetyl inh
Cn1cnc(CCNC(=O)C[C@@H]2CC[C@H]3[C@@H](COC[C@H](O)CN3C(=O)C3CC3)O2)c1	-	-	-	-	-
C/C(=N\NC(=O)CNc1cccc(Cl)c1C)C1CC1	-	.	-	-	-
O=C1CCCCC(=O)[C@H](O)C[C@H](c2ccccc2)O1	-	.	-	-	.
COc1ccc(S(=O)(=O)Nc2ccc3c(c2)C(=O)N([C@@H](C)CO)C[C@@H](C)[C@H](CN(C)C(=O)Nc2ccccc2)O3)cc1	-	-	-	-	-
COCCNC(=O)C[C@H]1C[C@@H]2c3cc(NS(=O)(=O)c4ccc(F)cc4)ccc3O[C@@H]2[C@@H](CO)O1	.	-	-	.	-
N#C[C@@H]1[C@@H](c2ccc(-c3ccc(F)cc3)cc2)[C@H](CO)N1c1nc(-c2ccccc2)cs1	-	-	60.9	-	-
C[C@@H]1CCCCO[C@@H](CN(C)Cc2ccc(C(=O)O)cc2)[C@@H](C)CN([C@@H](C)CO)C(=O)c2cc(NS(C)(=O)=O)ccc2O1	-	.	48	-	-
CC(C)C#Cc1ccc([C@@H]2[C@@H](CO)N(C(=O)C3CCOCC3)[C@H]2C#N)cc1	-	-	-	-	-
CCc1ccc(S(=O)(=O)c2ccc(-n3nc(C)cc3N)cc2)cc1	-	.	-	111.8	.
O=C(NC(=S)Nc1ccc(F)c(Cl)c1)C1CC1	-	.	.	-	-
Cc1ccc(N=N/C(=C\O)C(=O)c2ccc(Cl)cc2)cc1	-	-	-	22	-
COc1ccccc1-c1ccccc1[C@@H]1[C@@H](C#N)N(C(=O)C2CCC2)[C@@H]1CO	-	.	44	-	-
Cc1cccc(-c2ccc(C3[C@@H]4CN(C(=O)Cc5ccncc5)C[C@H]3N4)cc2)c1 (some centres undefined)	-	.	-	-	-
Cc1ccc(O)c(NC(=O)c2cc(-c3cccs3)on2)c1	-	213.0	-	-	-
CCNC(=O)c1c(NC(=O)C2COc3ccccc3O2)sc2c1CCCC2 (centres undefined)	.	.	.	.	-
O=C(C[n+]1ccsc1)c1ccccc1	-	.	31	-	.
CN(C(=O)CSc1nnc(-c2cccs2)n1C1CC1)C1CCS(=O)(=O)C1 (centres undefined)	-	-	37	-	.
C[C@@H]1CN([C@@H](C)CO)C(=O)c2cc(C3=CCCCC3)cnc2O[C@@H]1CN(C)Cc1ccc(C(=O)O)cc1	-	-	-	-	-
CC(=O)Cc1cc(O)c2ccccc2c1OC(=O)c1ccc(Br)cc1	-	88	-	-	-
COCC#Cc1ccc2c(c1)O[C@@H](CN(C)S(=O)(=O)c1cccc(F)c1)[C@@H](C)CN([C@H](C)CO)S2(=O)=O	-	-	-	19!	-
COc1ccccc1-n1nnnc1SCC(=O)Nc1ccccn1	.	72	.	.	-
Cc1ccccc1C(=O)N1CCN(c2ccc(NC(=O)c3ccc([N+](=O)[O-])o3)cc2)CC1	-	166.6	-	-	.
CCOC(=O)C1=C(C)N=c2s/c(=C/c3ccc(OCC(=O)O)cc3)c(=O)n2C1c1cc(OC)c(OC)c(OC)c1 (centres undefined)	-	-	-	.	-
O=C(c1cccc2ccccc12)N1CCN(c2ccc([N+](=O)[O-])c(NCc3ccco3)c2)CC1	-	.	-	-	-
O=C(CC(C(=O)O)c1ccc(Cl)cc1)c1ccc(Br)cc1 (centres undefined)	-	-	-	17.0	-
